ChEMBL document CHEMBL1152543, “Novel semisynthetic derivatives of betulin and betulinic acid with cytotoxic activity” (Bioorg Med Chem, 2009)
Calls of active or inactive are those of the source. The calls are words filed in the database; no cut-off is given here.

Key:
Type in all cases: functional, cell-based
MCF7 = experiment: Cytotoxicity against human MCF7 cells at 20 uM after 72 hrs by MTT assay
Method in brief: (§1)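 Single-concentration screen: compound at 20 μM applied to cells plated at 1×10^3–30×10^3 cells/well (density set by cell type), 72 h at 37 °C, 5% CO2. Viability read by MTT, triplicate wells, experiment repeated three times; result given as % proliferation versus control.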

HepG2 [1] = experiment: Cytotoxicity against human HepG2 cells at 20 uM after 72 hrs by MTT assay; method in brief: as §1
A-375 = experiment: Cytotoxicity against human A375 cells at 20 uM after 72 hrs by MTT assay; method in brief: as §1
HT-29 = experiment: Cytotoxicity against human HT-29 cells at 20 uM after 72 hrs by MTT assay; method in brief: as §1
HeLa [2] = experiment: Cytotoxicity against human HeLa cells at 20 uM after 72 hrs by MTT assay; method in brief: as §1
MIA PaCa-2 = experiment: Cytotoxicity against human MIAPaCa2 cells at 20 uM after 72 hrs by MTT assay; method in brief: as §1
SH-SY5Y = experiment: Cytotoxicity against human SH-SY5Y cells at 20 uM after 72 hrs by XTT assay
Method in brief: (§2)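 XTT screen at a single concentration: cells seeded at 1×10^3–30×10^3 cells/well depending on cell type, exposed to 20 μM for 72 h at 37 °C, 5% CO2, then read by XTT. Triplicate wells, three independent repeats; output is % proliferation relative to control.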

Jurkat [3] = experiment: Cytotoxicity against human Jurkat cells at 20 uM after 72 hrs by XTT assay; method in brief: as §2
HepG2 [4] = experiment: Cytotoxicity against human HepG2 cells after 72 hrs by MTT assay; details: HepG2, 72 h
Method in brief: (§3)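 MTT dose–response: exponentially growing HeLa (1×10^3 cells/well) or HepG2 (8×10^3 cells/well, DMEM + 10% FBS, 1 mM pyruvate) seeded, left 24 h, then given a compound range in DMSO (final <0.1%) for 72 h. MTT 0.5 mg/ml for 1 h, formazan dissolved in DMSO, read at 550 nm. IC50 vs untreated by non-linear regression, mean ± SD of at least three experiments.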

Jurkat [5] = experiment: Cytotoxicity against human Jurkat cells after 72 hrs by XTT assay
Method in brief: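 Jurkat cells (RPMI 1640, 10% FBS, 2 mM glutamine) in exponential growth plated at 5.5×10^3 cells/well and treated in triplicate with a concentration range or DMSO vehicle for 72 h. XTT labeling mix added, 4 h, absorbance at 450 nm. IC50 vs untreated by non-linear regression; mean ± SD of ≥3 experiments.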

HeLa [6] = experiment: Cytotoxicity against human HeLa cells after 72 hrs by MTT assay; method in brief: as §3

Row | Structure (SMILES) | Activity (MCF7) | Activity (HepG2 [1]) | Activity (A-375) | Activity (HT-29) | Activity (HeLa [2]) | Activity (MIA PaCa-2) | Activity (SH-SY5Y) | Activity (Jurkat [3]) | IC50 (HepG2 [4]) | IC50 (Jurkat [5]) | IC50 (HeLa [6])
1 | C=C(C)[C@@H]1CC[C@]2(C(=O)O)CC[C@]3(C)[C@H](CC[C@@H]4[C@@]5(C)CC[C@H](OC(=O)n6ccnc6)C(C)(C)[C@@H]5CC[C@]43C)[C@@H]12 | Active | Active | Active | Active | Active | Active | Active | Active | 6.2 µM | 5.2 µM | 5.1 µM
2 | C[C@@H](C=O)[C@@H]1CC[C@]2(COC(=O)n3ccnc3)CC[C@]3(C)[C@H](CC[C@@H]4[C@@]5(C)CC[C@H](OC(=O)n6ccnc6)C(C)(C)[C@@H]5CC[C@]43C)[C@@H]12 |  |  |  |  |  |  |  |  | 26.1 µM | 20.2 µM | 19.2 µM
3 | C=C(C)[C@@H]1CC[C@]2(CO)CC[C@]3(C)[C@H](CC[C@@H]4[C@@]5(C)CC[C@H](OC(=O)n6ccnc6)C(C)(C)[C@@H]5CC[C@]43C)[C@@H]12 |  |  |  |  |  |  |  |  | 2 µM | 11.1 µM | 3 µM
4 | C=C(C)[C@@H]1CC[C@]2(C(=O)O)CC[C@]3(C)[C@H](CC[C@@H]4[C@@]5(C)CC[C@H](O)C(C)(C)[C@@H]5CC[C@]43C)[C@@H]12 [BETULINIC ACID] | Active | Active | Active | Active | Active | Active | Active | Active | 36.4 µM | 26.9 µM | 26 µM
5 | C=C(C)[C@@H]1CC[C@]2(COC(C)=O)CC[C@]3(C)[C@H](CC[C@@H]4[C@@]5(C)CC[C@H](OC(=O)n6ccnc6)C(C)(C)[C@@H]5CC[C@]43C)[C@@H]12 |  |  |  |  |  |  |  |  | > 30 µM | > 30 µM | > 30 µM
6 | C=C(C)[C@@H]1CC[C@]2(C(=O)n3ccnc3)CC[C@]3(C)[C@H](CC[C@@H]4[C@@]5(C)CC[C@H](OC(=O)n6ccnc6)C(C)(C)[C@@H]5CC[C@]43C)[C@@H]12 |  |  |  |  |  |  |  |  | 2.9 µM | 6 µM | 8.2 µM
7 | C=C(C)[C@@H]1CC[C@]2(C(=O)n3ccnc3)CC[C@]3(C)[C@H](CC[C@@H]4[C@@]5(C)C=C(O)C(=O)C(C)(C)[C@@H]5CC[C@]43C)[C@@H]12 | Active | Active | Active | Active | Active | Active | Active | Active | 6.5 µM | 7 µM | 4.6 µM
8 | C[C@@H](C=O)[C@@H]1CC[C@]2(COC(=O)n3ccnc3)CC[C@]3(C)[C@H](CC[C@@H]4[C@@]5(C)CC[C@H](O)C(C)(C)[C@@H]5CC[C@]43C)[C@@H]12 | Active | Active | Active | Active | Active | Active | Active | Active | 11.5 µM | 13.7 µM | 11.1 µM
9 | C=C(C)[C@@H]1CC[C@]2(COC(=O)n3ccnc3)CC[C@]3(C)[C@H](CC[C@@H]4[C@@]5(C)CC[C@H](OC(C)=O)C(C)(C)[C@@H]5CC[C@]43C)[C@@H]12 |  |  |  |  |  |  |  |  | > 30 µM | > 30 µM | > 30 µM
10 | C=C(C)[C@@H]1CC[C@]2(C(=O)n3ccnc3)CC[C@]3(C)[C@H](CC[C@@H]4[C@@]5(C)C=C(OC(=O)n6ccnc6)C(=O)C(C)(C)[C@@H]5CC[C@]43C)[C@@H]12 |  |  |  |  |  |  |  |  | 4 µM | 8.1 µM | 3.9 µM
11 | C=C(C)[C@@H]1CC[C@]2(C(=O)OC)CC[C@]3(C)[C@H](CC[C@@H]4[C@@]5(C)CC[C@H](OC(=O)n6ccnc6)C(C)(C)[C@@H]5CC[C@]43C)[C@@H]12 |  |  |  |  |  |  |  |  | 4.3 µM | 9.9 µM | 8.2 µM
12 | C=C(COC)[C@@H]1CC[C@]2(COC(=O)n3ccnc3)CC[C@]3(C)[C@H](CC[C@@H]4[C@@]5(C)CC[C@H](O)C(C)(C)[C@@H]5CC[C@]43C)[C@@H]12 | Active | Active | Active | Active | Active | Active | Active | Active | 8.3 µM | 12.2 µM | 9.8 µM
13 | C=C(C)[C@@H]1CC[C@]2(C(=O)n3ccnc3)CC[C@]3(C)[C@H](CC[C@@H]4[C@@]5(C)C=CC(=O)C(C)(C)[C@@H]5CC[C@]43C)[C@@H]12 |  |  |  |  |  |  |  |  | 1.7 µM | 2.3 µM | 3 µM
14 | C=C(COC)[C@@H]1CC[C@]2(COC(=O)n3ccnc3)CC[C@]3(C)[C@H](CC[C@@H]4[C@@]5(C)CC[C@H](OC(=O)n6ccnc6)C(C)(C)[C@@H]5CC[C@]43C)[C@@H]12 |  |  |  |  |  |  |  |  | 19.6 µM | 16.2 µM | > 30 µM
15 | C=C(C)[C@@H]1CC[C@]2(COC(=O)n3ccnc3)CC[C@]3(C)[C@H](CC[C@@H]4[C@@]5(C)CC[C@H](O)C(C)(C)[C@@H]5CC[C@]43C)[C@@H]12 | Active | Active | Active | Active | Active | Active | Active | Active | 4.2 µM | 16.3 µM | 7.6 µM
16 | C=C(C)[C@@H]1CC[C@]2(C(=O)n3ccnc3)CC[C@]3(C)[C@H](CC[C@@H]4[C@@]5(C)CCC(=O)C(C)(C)[C@@H]5CC[C@]43C)[C@@H]12 |  |  |  |  |  |  |  |  | 0.8 µM | 1.4 µM | 2 µM
17 | C=C(C)[C@@H]1CC[C@]2(COC(=O)n3ccnc3)CC[C@]3(C)[C@H](CC[C@@H]4[C@@]5(C)CC[C@H](OC(=O)n6ccnc6)C(C)(C)[C@@H]5CC[C@]43C)[C@@H]12 |  |  |  |  |  |  |  |  | > 30 µM | > 30 µM | > 30 µM
